Source: ChEMBL document CHEMBL3414560, “Discovery of 4-(dihydropyridinon-3-yl)amino-5-methylthieno[2,3-d]pyrimidine derivatives as potent Mnk inhibitors: synthesis, structure-activity relationship analysis and biological evaluation” (Eur J Med Chem, 2015)
Calls of active or inactive are those of the source. No cut-off for these calls is given here.

Legend:
[1] = target: T1, MAP kinase-interacting serine/threonine-protein kinase 1 (Homo sapiens, UniProt Q9BUB5); assay: Inhibition of Mnk1 (unknown origin) pre-incubated for 10 mins before eIF4E peptide substrate addition by ADP-Glo kinase assay
Target sequence in this assay (Q9BUB5 whole entry): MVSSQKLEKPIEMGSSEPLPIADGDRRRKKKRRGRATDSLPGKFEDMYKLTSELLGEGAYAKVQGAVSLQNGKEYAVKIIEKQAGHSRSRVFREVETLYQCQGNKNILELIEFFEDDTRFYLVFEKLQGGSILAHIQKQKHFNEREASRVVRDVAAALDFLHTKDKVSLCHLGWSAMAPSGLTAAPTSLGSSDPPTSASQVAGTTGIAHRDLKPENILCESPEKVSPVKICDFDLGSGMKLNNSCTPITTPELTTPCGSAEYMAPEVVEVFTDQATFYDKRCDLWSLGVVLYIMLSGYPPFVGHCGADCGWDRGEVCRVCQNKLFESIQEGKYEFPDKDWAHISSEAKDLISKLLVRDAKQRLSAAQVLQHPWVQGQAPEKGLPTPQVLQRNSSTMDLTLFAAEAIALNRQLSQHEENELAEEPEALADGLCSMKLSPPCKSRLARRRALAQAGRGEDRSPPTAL

[2] = target: MAP kinase-interacting serine/threonine-protein kinase 2 (Homo sapiens, UniProt Q9HBH9); assay: Inhibition of Mnk2 (unknown origin) pre-incubated for 10 mins before eIF4E peptide substrate addition by ADP-Glo kinase assay
[3] = system: MV4-11; assay: Growth inhibition of human MV4-11 cells after 72 hrs by resazurin assay; format: functional; settings: MV4-11, 72 h
[4] = target: CDK2/Cyclin A2 (Homo sapiens) (UniProt P24941+P20248); assay: Inhibition of CDK2/cyclinA (unknown origin) assessed as reduction in kinase activity at 10 uM using ATP; format: protein-complex assay
[5] = target: CDK9/cyclin T1 (Homo sapiens) (UniProt O60563+P50750); assay: Inhibition of CDK9/cyclinT1 (unknown origin) assessed as reduction in kinase activity at 10 uM using ATP; format: protein-complex assay
[6] = target: Mitogen-activated protein kinase 1 (Homo sapiens) (UniProt P28482); assay: Inhibition of MAPK1 (unknown origin) assessed as reduction in kinase activity at 10 uM using ATP
[7] = target: Serine/threonine-protein kinase mTOR (Homo sapiens) (UniProt P42345); assay: Inhibition of mTOR (unknown origin) assessed as reduction in kinase activity at 10 uM using ATP
[8] = target: RAC-alpha serine/threonine-protein kinase (Homo sapiens) (UniProt P31749); assay: Inhibition of PKBalpha (unknown origin) assessed as reduction in kinase activity at 10 uM using ATP
[9] = target: Mitogen-activated protein kinase 14 (Homo sapiens) (UniProt Q16539); assay: Inhibition of SAPK2a (unknown origin) assessed as reduction in kinase activity at 10 uM using ATP
[10] = species on record: Homo sapiens; assay: Inhibition of PI3K (unknown origin) assessed as reduction in kinase activity at 10 uM using ATP
[11] = target: Receptor-type tyrosine-protein kinase FLT3 (Homo sapiens) (UniProt P36888); assay: Inhibition of FLT3 (unknown origin) assessed as reduction in kinase activity at 10 uM using ATP
[12] = target: Serine/threonine-protein kinase pim-1 (Homo sapiens) (UniProt P11309); assay: Inhibition of PIM1 (unknown origin) assessed as reduction in kinase activity at 10 uM using ATP
[13] = system: MV4-11; assay: Induction of apoptosis in human MV4-11 cells at 20 uM after 24 hrs by FITC annexin-V/PI staining based flow cytometry; format: functional
Procedure, shortened: (§1)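 MV-4-11 cells seeded at 8 × 10^4, overnight at 37 °C, 5% CO2, then treated 24 h (DMSO diluent control); pellets collected (300 × g, 5 min), stained with FITC annexin V/PI kit and analysed by flow cytometry within 1 h; apoptotic = annexin V+/PI− plus annexin V+/PI+ cells.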

[14] = system: MV4-11; assay: Induction of caspase-3/7 activation in human MV4-11 cells at 20 uM after 24 hrs; format: functional, cell-based
Procedure, shortened: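 MV-4-11 cells treated 24 h, DMSO diluent as control; caspase-3/7 activity measured with Apo-ONE homogeneous caspase-3/7 kit per manufacturer, read on plate reader; expressed as relative activity.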

[15] = system: MV4-11; assay: Induction of cell cycle arrest in human MV4-11 cells assessed as accumulation at G1 phase at 20 uM after 24 hrs by FITC propidium iodide staining based flow cytometry (reference value: 58.1%); format: functional
[16] = system: MV4-11; assay: Induction of cell cycle arrest in human MV4-11 cells assessed as accumulation at subG1 phase at 20 uM after 24 hrs by FITC propidium iodide staining based flow cytometry (reference value: 7.7%); format: functional
[17] = system: MV4-11; assay: Induction of cell cycle arrest in human MV4-11 cells assessed as accumulation at S phase at 20 uM after 24 hrs by FITC propidium iodide staining based flow cytometry (reference value: 16.7%); format: functional
[18] = system: MV4-11; assay: Induction of cell cycle arrest in human MV4-11 cells assessed as accumulation at G2/M phase at 20 uM after 24 hrs by FITC propidium iodide staining based flow cytometry (reference value: 17.5%); format: functional
[19] = target: T1, MAP kinase-interacting serine/threonine-protein kinase 1; assay: Inhibition of Mnk1 in human MV4-11 cells assessed as reduction in eIF4E Ser209 phosphorylation at 20 uM after 24 hrs by Western blotting method; format: cell-based
Procedure, shortened: (§2)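 MV-4-11 cells in RPMI-1640 with 10% FBS, exposed 24 h (DMSO diluent control); Western blot probing Mnk1, eIF4E, p-eIF4E Ser209, Bcl-2, Mcl-1, cyclin D1, PARP, cleaved PARP; β-actin as loading control; HRP-conjugated anti-mouse/anti-rabbit IgG secondaries.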
Target sequence in this assay (Q9BUB5 whole entry, looked up): as the sequence (Q9BUB5 whole entry) above

[20] = system: MV4-11; assay: Effect on total Mnk1 protein level in human MV4-11 cells at 20 uM after 24 hrs by Western blotting method; format: functional, cell-based; procedure, shortened: as §2
[21] = system: MV4-11; assay: Effect on total eIF4E protein level in human MV4-11 cells at 20 uM after 24 hrs by Western blotting method; format: functional, cell-based; procedure, shortened: as §2
[22] = system: MV4-11; assay: Induction of apoptosis in human MV4-11 cells assessed as reduction in Mcl1 expression at 20 uM after 24 hrs by Western blotting method; format: functional, cell-based; procedure, shortened: as §2
[23] = system: MV4-11; assay: Induction of apoptosis in human MV4-11 cells assessed as induction of PARP cleavage expression at 20 uM after 24 hrs by Western blotting method; format: functional, cell-based; procedure, shortened: as §2
[24] = system: MV4-11; assay: Reduction in cyclin D1 expression in human MV4-11 cells at 20 uM after 24 hrs by Western blotting method; format: functional, cell-based
Procedure, shortened: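 MV-4-11 AML cells grown in RPMI-1640 with 10% FBS, treated 24 h at the stated concentration against a DMSO diluent control. Lysates probed by Western blot for cyclin D1, with β-actin as loading control and HRP-conjugated anti-mouse/anti-rabbit IgG secondaries.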

[25] = system: MV4-11; assay: Induction of apoptosis in human MV4-11 cells assessed as viable cells level at 20 uM after 24 hrs by FITC annexin-V/PI staining based flow cytometry (reference value: 91.49%); format: functional; procedure, shortened: as §1
[26] = system: MV4-11; assay: Induction of apoptosis in human MV4-11 cells assessed as early apoptotic cells level at 20 uM after 24 hrs by FITC annexin-V/PI staining based flow cytometry (reference value: 3.02%); format: functional; procedure, shortened: as §1
[27] = system: MV4-11; assay: Induction of apoptosis in human MV4-11 cells assessed as late apoptotic cells level at 20 uM after 24 hrs by FITC annexin-V/PI staining based flow cytometry (reference value: 5.4%); format: functional; procedure, shortened: as §1
[28] = system: MV4-11; assay: Induction of apoptosis in human MV4-11 cells assessed as necrotic cells level at 20 uM after 24 hrs by FITC annexin-V/PI staining based flow cytometry (reference value: 0.1%); format: functional; procedure, shortened: as §1

Sequence of MAP kinase-interacting serine/threonine-protein kinase 2 (Q9HBH9 whole entry): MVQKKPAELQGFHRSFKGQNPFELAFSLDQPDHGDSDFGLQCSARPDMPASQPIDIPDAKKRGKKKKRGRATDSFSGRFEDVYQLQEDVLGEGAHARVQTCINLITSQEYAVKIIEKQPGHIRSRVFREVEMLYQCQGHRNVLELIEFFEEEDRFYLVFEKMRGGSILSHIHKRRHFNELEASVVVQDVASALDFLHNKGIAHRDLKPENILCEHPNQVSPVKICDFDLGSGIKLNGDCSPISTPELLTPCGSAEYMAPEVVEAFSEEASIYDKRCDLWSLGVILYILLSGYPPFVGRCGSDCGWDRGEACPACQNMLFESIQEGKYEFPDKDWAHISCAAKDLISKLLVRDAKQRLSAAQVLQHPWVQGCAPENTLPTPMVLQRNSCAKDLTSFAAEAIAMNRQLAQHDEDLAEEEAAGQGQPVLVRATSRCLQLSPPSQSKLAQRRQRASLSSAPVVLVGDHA
Sequence of Receptor-type tyrosine-protein kinase FLT3 (Homo sapiens) (P36888 whole entry): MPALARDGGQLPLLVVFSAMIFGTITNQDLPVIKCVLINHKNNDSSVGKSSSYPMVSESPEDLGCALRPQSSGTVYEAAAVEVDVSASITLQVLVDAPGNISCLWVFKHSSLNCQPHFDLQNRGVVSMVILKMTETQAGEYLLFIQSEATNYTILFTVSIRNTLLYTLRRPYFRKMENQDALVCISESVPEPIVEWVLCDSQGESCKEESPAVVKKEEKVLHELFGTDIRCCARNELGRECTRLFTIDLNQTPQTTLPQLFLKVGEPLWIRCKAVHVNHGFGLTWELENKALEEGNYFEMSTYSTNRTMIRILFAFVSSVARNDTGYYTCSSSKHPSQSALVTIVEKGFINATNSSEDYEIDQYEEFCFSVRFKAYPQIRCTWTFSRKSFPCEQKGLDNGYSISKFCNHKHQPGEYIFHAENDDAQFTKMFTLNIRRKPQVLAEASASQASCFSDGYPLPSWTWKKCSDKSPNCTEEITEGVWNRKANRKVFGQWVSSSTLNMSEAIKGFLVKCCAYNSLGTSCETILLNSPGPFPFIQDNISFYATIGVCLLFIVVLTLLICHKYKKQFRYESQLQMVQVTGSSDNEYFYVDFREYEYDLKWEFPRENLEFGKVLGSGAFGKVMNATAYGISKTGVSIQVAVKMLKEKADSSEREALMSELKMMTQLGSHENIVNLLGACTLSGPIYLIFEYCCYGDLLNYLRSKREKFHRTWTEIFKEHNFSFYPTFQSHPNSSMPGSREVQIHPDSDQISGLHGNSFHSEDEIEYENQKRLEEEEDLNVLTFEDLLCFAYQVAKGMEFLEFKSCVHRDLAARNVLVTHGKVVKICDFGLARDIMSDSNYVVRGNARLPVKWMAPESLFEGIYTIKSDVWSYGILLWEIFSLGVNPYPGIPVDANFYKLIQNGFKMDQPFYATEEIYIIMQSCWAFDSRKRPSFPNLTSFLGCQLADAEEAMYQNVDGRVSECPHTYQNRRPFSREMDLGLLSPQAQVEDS
Sequence of Mitogen-activated protein kinase 1 (Homo sapiens) (P28482 whole entry): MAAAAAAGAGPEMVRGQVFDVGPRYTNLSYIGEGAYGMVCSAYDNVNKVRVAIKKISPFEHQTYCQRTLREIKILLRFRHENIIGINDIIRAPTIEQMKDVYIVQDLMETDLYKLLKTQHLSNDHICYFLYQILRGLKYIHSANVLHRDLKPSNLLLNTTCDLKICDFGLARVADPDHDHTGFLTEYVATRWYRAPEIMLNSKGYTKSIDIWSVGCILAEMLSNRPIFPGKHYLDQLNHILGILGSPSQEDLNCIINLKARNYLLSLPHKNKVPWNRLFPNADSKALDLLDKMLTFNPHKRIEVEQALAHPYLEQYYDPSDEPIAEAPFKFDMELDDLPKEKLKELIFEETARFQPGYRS
Sequence of Mitogen-activated protein kinase 14 (Homo sapiens) (Q16539 whole entry): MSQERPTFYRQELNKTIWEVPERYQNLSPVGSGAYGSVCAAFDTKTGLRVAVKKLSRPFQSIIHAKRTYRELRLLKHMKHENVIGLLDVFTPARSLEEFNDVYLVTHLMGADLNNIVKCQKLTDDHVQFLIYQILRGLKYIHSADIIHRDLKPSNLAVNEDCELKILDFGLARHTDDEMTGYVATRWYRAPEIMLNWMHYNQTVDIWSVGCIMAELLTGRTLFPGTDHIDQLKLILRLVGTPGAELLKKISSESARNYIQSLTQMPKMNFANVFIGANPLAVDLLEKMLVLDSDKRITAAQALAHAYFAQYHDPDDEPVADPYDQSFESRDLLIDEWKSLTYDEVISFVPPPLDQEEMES
Sequence of RAC-alpha serine/threonine-protein kinase (Homo sapiens) (P31749 whole entry): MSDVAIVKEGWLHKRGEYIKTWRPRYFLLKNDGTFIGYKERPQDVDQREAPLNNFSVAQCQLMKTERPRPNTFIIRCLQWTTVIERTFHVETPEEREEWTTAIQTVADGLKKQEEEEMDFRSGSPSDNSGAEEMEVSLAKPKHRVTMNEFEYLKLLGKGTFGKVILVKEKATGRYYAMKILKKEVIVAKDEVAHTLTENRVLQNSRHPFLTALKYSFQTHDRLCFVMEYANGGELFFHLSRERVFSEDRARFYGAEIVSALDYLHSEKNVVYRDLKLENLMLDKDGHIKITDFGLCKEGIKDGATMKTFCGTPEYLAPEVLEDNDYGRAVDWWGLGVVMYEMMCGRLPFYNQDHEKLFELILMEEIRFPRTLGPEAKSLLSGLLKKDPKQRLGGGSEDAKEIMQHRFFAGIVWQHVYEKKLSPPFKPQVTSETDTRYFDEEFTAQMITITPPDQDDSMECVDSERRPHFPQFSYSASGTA
Sequence of Serine/threonine-protein kinase pim-1 (Homo sapiens) (P11309 whole entry, looked up): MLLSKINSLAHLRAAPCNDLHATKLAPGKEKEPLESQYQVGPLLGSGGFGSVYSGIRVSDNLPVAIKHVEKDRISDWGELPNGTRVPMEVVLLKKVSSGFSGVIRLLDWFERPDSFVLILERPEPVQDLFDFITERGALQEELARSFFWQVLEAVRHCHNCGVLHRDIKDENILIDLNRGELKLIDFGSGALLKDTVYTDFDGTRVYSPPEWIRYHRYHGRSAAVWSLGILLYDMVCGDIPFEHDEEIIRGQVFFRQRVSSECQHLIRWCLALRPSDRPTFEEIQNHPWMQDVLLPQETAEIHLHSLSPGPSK

What does the source list for COCCCNC(=O)c1sc2ncnc(Nc3cc(C)cn(C)c3=O)c2c1C?
Ki [1]: 5 µM; Ki [2]: 2.63 µM; GI50 [3]: 5.73 µM; inhibition [4]: inactive; inhibition [5]: inactive; inhibition [6]: inactive; inhibition [7]: inactive; inhibition [8]: inactive; inhibition [9]: inactive; inhibition [10]: inactive; inhibition [11]: 31%; inhibition [12]: inactive; Activity [13]: 6%; Activity [14]: inactive; Activity [15]: 72.5%; Activity [16]: 12.5%; Activity [17]: 8.1%; Activity [18]: 6.9%; inhibition [19]: Active; Activity [20]: inactive; Activity [21]: inactive; Activity [22]: Active; Activity [23]: Active; Activity [24]: Active; Activity [25]: 83.96%; Activity [26]: 4.52%; Activity [27]: 11.4%; Activity [28]: 0.1%
